T cruzi growth-1 – T. cruzi proliferation inhibition. AID 624255. inhibition, % at 8.34 µM. 5.9% of 77,000 active. T. cruzi beta-gal in NIH3T3, GalScreen luminescence, 90 h;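 active = mean inhibition above about 93%, with at least 55% of replicates each passing it, limit read from the data, passing the limit was not always enough; inconclusive = only one of those two conditions holds; inactive = neither condition holds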
IDH1 mut inh – IDH1 R132H (human) inhibition. O75874. IDH1 R132H reductase, diaphorase/resazurin fluorescence, 60 min. inhibition, % at 10 µM. 0.18% of 70,000 active; in the data active = inhibition above about 34%; inconclusive = no clear call, values can overlap the other calls; inactive = below about 11%;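 also: 0% = DMSO and 100% = no enzyme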
Target sequence (O75874 whole entry R132H): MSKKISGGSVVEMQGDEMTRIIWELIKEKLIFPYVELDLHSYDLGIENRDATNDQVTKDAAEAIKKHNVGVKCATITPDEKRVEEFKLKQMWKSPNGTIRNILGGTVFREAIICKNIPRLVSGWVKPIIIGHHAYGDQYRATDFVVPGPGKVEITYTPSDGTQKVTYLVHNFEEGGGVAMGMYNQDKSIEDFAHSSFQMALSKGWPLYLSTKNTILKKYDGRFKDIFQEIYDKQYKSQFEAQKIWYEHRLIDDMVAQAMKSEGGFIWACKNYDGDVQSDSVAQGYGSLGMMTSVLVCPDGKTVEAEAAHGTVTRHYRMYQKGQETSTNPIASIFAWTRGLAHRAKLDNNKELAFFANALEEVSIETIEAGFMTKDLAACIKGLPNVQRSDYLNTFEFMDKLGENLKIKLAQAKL
GASC1 inh – inhibitors of human demethylase GASC-1 KDM4C; Q9H3R0; GST-KDM4C 2-372, H3K9me3 peptide, LANCE TR-FRET; inhibition, % at 12.5 µM; 0.15% of 96,000 active;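 active = mean replicate inhibition above about 25%, with at least 55% of replicates also reaching it, limit read from the data, passing the limit was not always enough; inconclusive = only one of those two conditions met; inactive = neither condition met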
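Material: GST-tagged GASC-1 (JMJD2C) catalytic fragment, aa 2-372 / Quantity: enzyme final amount 10 nM / Medium: HEPES buffer, pH 7.5, plus ascorbate / Doses: one test concentration per compound / Incubation: 30 min reaction, 60 min detection, RT / Measured by: LANCE TR-FRET / Read-out: inhibition from TR-FRET ratio decrease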
T cruzi growth-2 – blocks T. cruzi growth in NIH3T3 host cells; 72% of 5,600 active; inhibition, % at 8.35 µM; shares compounds with T cruzi growth-1; T. cruzi beta-gal in NIH3T3, GalScreen luminescence, 90 h; AID 651739;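 active = mean replicate inhibition above about 95% and at least 55% of replicates individually reaching it, limit read from the data; inconclusive = only one of the two criteria is met; inactive = neither criterion is met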
T cruzi growth-3 – blocks T. cruzi growth in NIH3T3 host cells; shares compounds with T cruzi growth-1; T. cruzi beta-gal in NIH3T3, GalScreen luminescence, 90 h; inhibition, % at 2.09 µM; 21% of 5,600 active; AID 651740;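 active = mean inhibition above about 95%, with at least 55% of replicates also reaching it, limit read from the data; inconclusive = meets just one of the two conditions; inactive = meets neither condition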;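 also: plate controls were neutral control median for no effect and positive control median for full effect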
3T3 cytotox – kills mouse NIH/3T3 fibroblasts. shares compounds with T cruzi growth-1. NIH/3T3 viability, CellTiter-Glo ATP luminescence, 90 h. cytotoxicity (signal decrease), % at 8.35 µM. 14% of 5,600 active. AID 651742;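 active = mean signal decrease across replicates above about 35% based on untreated-well scatter, with enough replicates individually passing, limit read from the data; inconclusive = no rule stated though some were filed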;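 also: 0% = median of neutral control wells and 100% = median of positive control wells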
NIH3T3 tox 2 – cytotoxicity in mouse NIH/3T3 fibroblasts | shares compounds with T cruzi growth-1 | NIH/3T3 viability, CellTiter-Glo ATP luminescence, 90 h | inhibition, % at 24.9 µM | 56% of 5,600 active | AID 651744;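 active = mean loss of cell viability signal at or above a set limit, and enough replicates individually reaching it; inconclusive = meets only the mean limit or only the replicate share; inactive = meets neither condition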;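 also: 0% = median of neutral control wells and 100% = median of positive control wells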
* hit, by the source's call; ? = inconclusive; . = no result shown; + = active, no number; ! = not active in a repeat. This excerpt belongs to a sample that is enriched for hits.

SMILES	T cruzi growth-1	IDH1 mut inh	GASC1 inh	T cruzi growth-2	T cruzi growth-3	3T3 cytotox	NIH3T3 tox 2
CO[C@H]1CN(C)C(=O)c2ccc(NS(=O)(=O)c3cccc(F)c3)cc2OC[C@H](C)N(Cc2cc(F)ccc2F)C[C@H]1C	.	0.2	0.1	.	.	.	.
COc1ccc([N+](=O)[O-])cc1NC(=O)C(CC(C)C)N1C(=O)c2ccccc2C1=O (stereo not given)	.	-0.5	.	.	.	.	.
CN(C)CC(=O)N1[C@H](C(=O)NC2CCC2)[C@@H](CO)[C@@H]2Cn3c(ccc(-c4ccccc4)c3=O)[C@@H]21	+	.	2.2	59.7	-19.8	-13.5	-24.3
CCC(=O)N1CCCCN2[C@H](CO)[C@H](c3ccc(-c4ccc(F)cc4)cc3)[C@H]2C1	93.1	.	-0.1	.	.	.	.
C/C=C/c1ccc([C@H]2[C@@H](CO)N3CCCCN(S(=O)(=O)c4ccc(F)cc4)C[C@H]23)cc1	?	.	-1.9	108.0*	38.7	11.8	102.9*
C[C@@H]1CN([C@@H](C)CO)S(=O)(=O)c2ccc(C3=CCCC3)cc2O[C@H]1CN(C)Cc1cccnc1	?	76.8*	-0.4	105.2*	99.3*	47.2*	45.8*
CC(C)C#Cc1ccc2c(c1)O[C@@H](CN(C)CC1CCOCC1)[C@@H](C)CN([C@H](C)CO)S2(=O)=O	54.2	-0.5	0.8	.	.	.	.
O=C(Nc1ccc(F)cc1)N1CCCCN2[C@@H](CO)[C@H](c3ccc(-c4cccc(F)c4)cc3)[C@@H]2C1	106.2*	.	0.6	95.3*	79.6	119.5*	103.3*
C[C@@H]1CN([C@@H](C)CO)S(=O)(=O)c2ccc(/C=C/c3ccccc3)cc2O[C@@H]1CN(C)C(=O)NC1CCCC1	?	1.3	-1.7	101.8*	81.7	2.7	25.5*
CN1CCN(CCn2c(-c3ccc(Br)cc3)cn3c4ccccc4nc23)CC1	.	-0.2	.	.	.	.	.
COC1(C(=O)NN)COc2ccccc2O1 (stereo not given)	.	-0.9	.	.	.	.	.
COc1ccc(C#Cc2ccc3c(c2)O[C@@H](CN(C)C(=O)c2ccccn2)[C@H](C)CN([C@@H](C)CO)S3(=O)=O)cc1	.	-0.8	-8.7	.	.	.	.
N#C[C@H]1[C@@H](c2ccc(C#Cc3cccc(F)c3)cc2)[C@H](CO)N1C(=O)C1CCCC1	100.4*	.	-2.3	92.2	105.4*	8.9	103.4*
Cc1cc(C(=O)Nc2cccc3c2O[C@H](CN(C)Cc2ccc(C(=O)Nc4ccccc4N)cc2)[C@H](C)CN([C@H](C)CO)C3=O)n(C)n1	103.2*	.	1.6	-48.5	-58.9	-9.5	-13.0
Cc1cccc(C(C)C)c1NC(=O)CN(C1CCCCC1)S(C)(=O)=O	.	-0.1	.	.	.	.	.
CN1c2ccc(-c3ccc(F)cc3)cc2[C@@H]2[C@@H](CCN2C(=O)c2ccncc2)[C@H]1CO	93.0	.	3.2	.	.	.	.
Cc1ccc(-c2csc3nnc(SCC(=O)Nc4ccc5c(c4)OCCO5)n23)cc1	.	0.0	.	.	.	.	.
O=C(C1CCOCC1)N1CC[C@@H]2[C@H](CO)Nc3ccc(-c4cccc(F)c4)cc3[C@@H]21	53.9	.	1.1	.	.	.	.
C[C@@H]1CN([C@@H](C)CO)C(=O)c2ccccc2-c2ccccc2CO[C@H]1CN(C)S(=O)(=O)c1ccc(C(F)(F)F)cc1	113.7*	.	6.0	102.6*	58.6	5.0	29.8*
CC(C)CC#Cc1ccc2c(c1)O[C@H](CN(C)Cc1ccccc1F)[C@H](C)CN([C@@H](C)CO)S2(=O)=O	?	-1.0	0.9	106.7*	83.1	28.1	105.3*
C[C@H](CO)N1C[C@H](C)[C@H](CN(C)C)Oc2cc(C#CC3CCCCC3)ccc2S1(=O)=O	98.4*	0.5	0.9	105.8*	54.7	48.1*	103.1*
Cc1sc2ncnc(Nc3cccc(C(=O)O)c3)c2c1C	.	0.2	.	.	.	.	.
C/C=C/c1ccc2c(c1)O[C@@H](CN(C)Cc1ccc(F)cc1)[C@@H](C)CN([C@H](C)CO)S2(=O)=O	39.2	1.5	2.8	.	.	.	.
COCC#Cc1ccc2c(c1)O[C@@H](CN(C)CC1CC1)[C@@H](C)CN([C@H](C)CO)S2(=O)=O	.	0.6	0.4	.	.	.	.
N#C[C@H]1[C@H](c2ccc(C#CC3CCCCC3)cc2)[C@@H](CO)N1C(=O)Nc1ccc(F)cc1	.	.	1.3	.	.	.	.
SMILES	T cruzi growth-1	IDH1 mut inh	GASC1 inh	T cruzi growth-2	T cruzi growth-3	3T3 cytotox	NIH3T3 tox 2
C[C@@H]1CN([C@H](C)CO)C(=O)c2ccccc2-c2ccccc2CO[C@@H]1CN(C)Cc1ccncc1	73.3	2.8	0.4	.	.	.	.
COc1c(CCC(=O)O)c(O[C@@H]2O[C@H](CO)[C@@H](O)[C@H](O)[C@H]2O)cc2occc12	.	0.1	.	.	.	.	.
C[C@@H]1CN([C@@H](C)CO)S(=O)(=O)c2ccc(C3=CCCCC3)cc2O[C@@H]1CN(C)C(=O)c1ccc(F)cc1	113.9*	-2.7	-1.1	106.8*	94.2	23.0	98.2*
C[C@H](CO)N1C[C@H](C)[C@H](CN(C)Cc2ccc3c(c2)OCO3)OCCCC[C@H](C)Oc2ccc(NS(=O)(=O)c3ccc(F)cc3)cc2C1=O	112.4*	-3.3	0.3	110.0*	48.0	7.5	58.8*
Cc1cc(C)c(NC(=O)CN(C)S(=O)(=O)c2ccc(Cl)cc2)c(C)c1	.	0.0	.	.	.	.	.
O=C(CSc1nc2ccc([N+](=O)[O-])cc2s1)Nc1cc(Cl)cc(Cl)c1	.	-0.2	.	.	.	.	.
CCN1[C@@H]2Cn3c(ccc(/C=C/c4ccccc4)c3=O)[C@H]1[C@@H](C(=O)N1CCOCC1)[C@@H]2CO	26.0	.	-0.7	.	.	.	.
C[C@H](CO)N1C[C@H](C)[C@@H](CN(C)C(=O)C2CCC2)Oc2cc(C#CC3CC3)ccc2S1(=O)=O	76.4	-1.8	-1.6	.	.	.	.
CCOC(=O)c1c(NC(=O)CN2C(=O)c3ccccc3C2=O)sc(C)c1C	.	0.5	.	.	.	.	.
C[C@@H]1CN([C@@H](C)CO)C(=O)c2cc(NS(=O)(=O)c3cccs3)ccc2O[C@H]1CN(C)Cc1ccc(C(=O)Nc2ccccc2N)cc1	107.9*	0.3	0.2	96.6*	62.7	4.0	5.2

High-throughput results deposited in PubChem BioAssay by Broad Institute.
